The values below come from ChEMBL document CHEMBL1773023, “Potent and selective phosphopeptide mimetic prodrugs targeted to the Src homology 2 (SH2) domain of signal transducer and activator of transcription 3” (J Med Chem, 2011).

The target in test [1] is T1, Signal transducer and activator of transcription 3 (Homo sapiens, UniProt P40763). As to the kind of experiment: Inhibition of SH2 domain of Stat3 phosphorylation at Tyr705 in human HCC-827 cells at 5 uM after 10 mins by Western blotting. Format: cell-based. In short, it runs like this: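 HCC-827 NSCLC cells treated with 5 μM prodrug and sampled over a time course from 10 min to 24 h; pStat3 by Western blot.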
(In general: In western blotting, separated proteins are transferred to a membrane and probed.)

Test [2] deals with T1, Signal transducer and activator of transcription 3. Description: Inhibition of SH2 domain of Stat3 constitutive phosphorylation at Tyr705 in human MDA-MB-468 cells at 0.1 uM after 2 hrs by Western blotting. It counts as cell-based. In short, it runs like this:
(§1)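 MDA-MB-468 cells (4×10^5/well, DMEM 10% FCS, overnight) given prodrug from freshly made 10 mM DMSO stock for 2 h. Lysates in Hepes pH 7.4 Triton buffer with phosphatase/protease inhibitors; 12 μg protein on 8% SDS-PAGE, PVDF, probed for pStat3 Y705 by ECL, then stripped and reprobed for total Stat3.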

The target is the same in test [3]. Description: Inhibition of SH2 domain of Stat3 constitutive phosphorylation at Tyr705 in human MDA-MB-468 cells at 5 uM after 8 hrs by Western blotting. It counts as cell-based. In short, it runs like this: (§2)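 MDA-MB-468 cells given a single 5 μM prodrug dose and harvested at set times; pTyr705 and total Stat3 by Western blot of 12 μg lysate protein on 8% SDS-PAGE.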

Test [4] has as its target RAC-alpha serine/threonine-protein kinase (Homo sapiens) (UniProt P31749). Description: Inhibition of Akt phosphorylation at Ser473 in human HCC-827 cells at 5 uM after up to 24 hrs by Western blotting. It counts as cell-based.
Test [5] deals with T1, Signal transducer and activator of transcription 3. As to the kind of experiment: Inhibition of SH2 domain of Stat3 constitutive phosphorylation at Tyr705 in human MDA-MB-468 cells at 5 uM after 30 mins by Western blotting. It counts as cell-based. The gist of the method:
as §2

For test [6] the target is unchanged. As to the kind of experiment: Inhibition of SH2 domain of Stat3 constitutive phosphorylation at Tyr705 in human MDA-MB-468 cells at 5 uM after 4 hrs by Western blotting. It counts as cell-based. The gist of the method: as §2
Test [7] shares this target. Description: Inhibition of EGF-induced SH2 domain of Stat3 phosphorylation at Tyr705 in human MDA-MB-468 cells at 5 uM treated 1.5 hrs before EGF challenge measured after 30 mins by Western blotting. Format: cell-based. In short, it runs like this:
(§3)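 MDA-MB-468 cells pretreated 1.5 h with prodrug (5 μM), then EGF 100 ng/mL for 30 min; lysates split onto three PVDF blots probed for phospho/total Stat3, pSer473/total Akt, and phospho/total Stat5.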

For test [8], the target named is MAP kinase p38 (Homo sapiens) (UniProt O15264+Q15759+Q16539+P53778). As to the kind of experiment: Inhibition of p38 MAPK phosphorylation in human HCC-827 cells at 5 uM after up to 24 hrs by Western blotting. Format: cell-based.
The test system of test [9] is NCI-H520. Description: Cytotoxicity against human NCI-H520 cells assessed as cell growth inhibition at 5 to 10 uM after 72 hrs by MTT assay. It counts as functional. In short, it runs like this: (§4)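 Cell lines with constitutive Stat3 phosphorylation (melanoma, NSCLC) exposed to prodrug at 5–10 μM. Percent growth inhibition recorded.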
A general note: Tetrazolium dyes change colour on reduction, which living cells bring about.

The nature of test [10]: Cytotoxicity against human NCI-H528 cells assessed as cell growth inhibition at 5 to 10 uM after 72 hrs by MTT assay. It counts as functional. In short, it runs like this:
as §4

In test [11] the target is T1, Signal transducer and activator of transcription 3. Description: Inhibition of SH2 domain of Stat3 constitutive phosphorylation at Tyr705 in human MDA-MB-468 cells at 5 uM after 16 hrs by Western blotting. It counts as cell-based. In short, it runs like this: as §2
Test [12] deals with MDA-MB-468. As to the kind of experiment: Selectivity ratio of inhibition of IFNgamma-induced Stat1 phosphorylation at Tyr701 to inhibition of EGF-induced SH2 domain of Stat3 phosphorylation at Tyr705 in human MDA-MB-468 cells. It counts as cell-based.
In test [13] the target is RAC-alpha serine/threonine-protein kinase (Homo sapiens) (UniProt P31749). As to the kind of experiment: Inhibition of EGF-induced Akt phosphorylation at Ser473 in human MDA-MB-468 cells at 5 uM treated 1.5 hrs before EGF challenge measured after 30 mins by Western blotting. It counts as cell-based. The gist of the method:
as §3

In test [14] the target is T2, Signal transducer and activator of transcription 5A (Homo sapiens) (UniProt P42229).
T2 sequence (whole entry): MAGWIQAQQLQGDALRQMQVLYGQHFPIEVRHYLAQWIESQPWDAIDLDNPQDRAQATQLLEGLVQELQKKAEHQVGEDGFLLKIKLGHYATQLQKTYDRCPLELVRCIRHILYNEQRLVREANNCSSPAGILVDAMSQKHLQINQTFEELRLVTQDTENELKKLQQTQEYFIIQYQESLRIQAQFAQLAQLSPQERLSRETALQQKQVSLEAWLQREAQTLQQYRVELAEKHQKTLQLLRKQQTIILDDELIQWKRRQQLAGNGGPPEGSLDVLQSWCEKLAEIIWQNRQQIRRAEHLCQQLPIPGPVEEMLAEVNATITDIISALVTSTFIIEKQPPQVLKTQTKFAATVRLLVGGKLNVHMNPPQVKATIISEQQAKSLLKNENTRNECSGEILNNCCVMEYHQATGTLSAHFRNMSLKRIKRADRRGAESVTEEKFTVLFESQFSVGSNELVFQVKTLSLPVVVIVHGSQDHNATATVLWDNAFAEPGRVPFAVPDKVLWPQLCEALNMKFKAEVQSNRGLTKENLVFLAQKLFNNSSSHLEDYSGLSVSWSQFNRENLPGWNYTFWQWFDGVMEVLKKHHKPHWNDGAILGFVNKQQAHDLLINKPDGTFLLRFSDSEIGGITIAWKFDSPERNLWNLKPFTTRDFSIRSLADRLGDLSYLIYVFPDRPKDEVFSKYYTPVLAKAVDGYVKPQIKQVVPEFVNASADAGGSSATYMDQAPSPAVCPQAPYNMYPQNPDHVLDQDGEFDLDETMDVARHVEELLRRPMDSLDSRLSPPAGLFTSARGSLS
As to the kind of experiment: Inhibition of EGF-induced SH2 domain of Stat5 phosphorylation at Tyr694 in human MDA-MB-468 cells at 5 uM treated 1.5 hrs before EGF challenge measured after 30 mins by Western blotting. Format: cell-based. In short, it runs like this: as §3

Test [15] is described as follows: Cytotoxicity against human SKOV3ip cells after 72 hrs by SRB assay. Format: functional, cell-based. To be noted: SKOV3-ip. In short, it runs like this:
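Cancer cell lines (MCF-7, SKOV3-ip, HCC-827) dosed daily with prodrug for three days; viability by SRB assay.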
Background: In SRB staining, fixed cells bind dye roughly in proportion to their protein.

Test [16] has as its target T1, Signal transducer and activator of transcription 3. Description: Inhibition of SH2 domain of Stat3 constitutive phosphorylation at Tyr705 in human MDA-MB-468 cells at 0.5 uM after 2 hrs by Western blotting. It counts as cell-based. The gist of the method:
as §1

For test [17] the target is unchanged. As to the kind of experiment: Inhibition of IL6-induced SH2 domain of Stat3 phosphorylation at Tyr705 in human HEY cells up to 10 uM treated 1.5 hrs before IL6 challenge measured after 30 mins by Western blotting. Format: cell-based. The gist of the method: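 Hey, MeWo and A375 cells (3×10^5/well, RPMI1640, overnight, fresh medium) given increasing prodrug concentrations for 2 h, with IL-6 10 ng/mL during the final 30 min; pStat3 and total Stat3 by Western blot.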

Test [18] has as its target Baculoviral IAP repeat-containing protein 5 (Homo sapiens) (UniProt O15392). As to the kind of experiment: Inhibition of survivin in human MDA-MB-468 cells at 5 uM after up to 48 hrs by Western blotting. Format: cell-based.

Activity calls are given as the source filed them. The rule behind the calls is not given here. Bounds are passed on as bounds.

T1 sequence (P40763 whole entry, the tested form may be a part): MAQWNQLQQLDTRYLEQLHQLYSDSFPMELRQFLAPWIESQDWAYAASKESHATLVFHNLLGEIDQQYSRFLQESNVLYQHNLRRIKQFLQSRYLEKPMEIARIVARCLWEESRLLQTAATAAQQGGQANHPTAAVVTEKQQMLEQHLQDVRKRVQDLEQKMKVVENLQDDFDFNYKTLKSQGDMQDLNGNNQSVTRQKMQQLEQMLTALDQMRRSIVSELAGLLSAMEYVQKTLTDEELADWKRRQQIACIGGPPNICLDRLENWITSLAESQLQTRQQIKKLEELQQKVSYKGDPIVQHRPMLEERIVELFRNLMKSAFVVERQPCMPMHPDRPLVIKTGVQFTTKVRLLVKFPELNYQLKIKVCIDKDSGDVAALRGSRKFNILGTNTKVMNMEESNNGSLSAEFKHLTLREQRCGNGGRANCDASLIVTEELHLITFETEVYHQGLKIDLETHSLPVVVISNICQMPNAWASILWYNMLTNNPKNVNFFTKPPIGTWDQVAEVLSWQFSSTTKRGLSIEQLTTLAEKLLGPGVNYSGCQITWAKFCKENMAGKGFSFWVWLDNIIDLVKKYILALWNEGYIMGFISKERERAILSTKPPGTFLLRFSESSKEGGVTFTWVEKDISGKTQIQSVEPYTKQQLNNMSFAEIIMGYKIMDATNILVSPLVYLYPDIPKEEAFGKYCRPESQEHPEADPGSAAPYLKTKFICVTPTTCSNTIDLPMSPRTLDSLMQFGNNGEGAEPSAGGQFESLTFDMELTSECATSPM
Sequence of RAC-alpha serine/threonine-protein kinase (Homo sapiens) (P31749 whole entry, the tested form may be a part): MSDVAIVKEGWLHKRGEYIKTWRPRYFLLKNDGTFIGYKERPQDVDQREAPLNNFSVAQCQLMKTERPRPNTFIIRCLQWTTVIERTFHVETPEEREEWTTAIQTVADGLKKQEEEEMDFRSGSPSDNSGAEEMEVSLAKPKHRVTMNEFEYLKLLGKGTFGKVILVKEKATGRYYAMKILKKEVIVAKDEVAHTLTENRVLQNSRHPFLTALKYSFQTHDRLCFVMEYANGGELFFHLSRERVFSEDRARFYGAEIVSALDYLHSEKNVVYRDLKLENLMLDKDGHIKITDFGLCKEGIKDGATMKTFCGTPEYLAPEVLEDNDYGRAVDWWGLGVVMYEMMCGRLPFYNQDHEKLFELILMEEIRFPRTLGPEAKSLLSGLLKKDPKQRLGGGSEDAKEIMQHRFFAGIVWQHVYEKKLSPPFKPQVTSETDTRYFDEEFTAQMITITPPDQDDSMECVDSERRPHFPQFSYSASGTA
Sequence of Baculoviral IAP repeat-containing protein 5 (Homo sapiens) (O15392 whole entry): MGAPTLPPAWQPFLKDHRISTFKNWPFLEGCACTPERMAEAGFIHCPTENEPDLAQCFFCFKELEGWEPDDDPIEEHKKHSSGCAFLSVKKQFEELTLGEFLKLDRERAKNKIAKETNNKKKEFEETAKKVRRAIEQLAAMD

A word on the IC50: it is the concentration that gives 50% inhibition. A low value points to greater potency. For the compound `C/C(=C\C(=O)N[C@H]1CCc2cccc3c2N(C1=O)[C@H](C(=O)N[C@H](C)CCC(N)=O)C3)c1ccc(C(F)(F)P(=O)(OCOC(=O)C(C)(C)C)OCOC(=O)C(C)(C)C)cc1`, the inhibition result in [1], in test [2], in test [3], in test [5], in test [6] and in test [7] was “Active” throughout. Further, the inhibition entry in [16], in [17] and in [18] was “Active” each time. The inhibition entry in [4], in test [8], in test [11], in test [13] and in test [14] was “inactive” in each case. The “growth inhibition (GI)” value in [9] and in test [10] was less than 20% in each case. For the same compound, the Ratio in test [12] was 10. For the same compound, the IC50 in test [15] is greater than 30 µM.
